Bioassay records from PubChem.
KCNQ1 block = inhibitors of human KCNQ1 potassium channel; AID 2642; B-score at 10 µM; 310,000 compounds, 1.3% hits; CHO-K1 KCNQ1, FluxOR thallium flux fluorescence; hits give high values; P51787;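 active means compounds whose thallium flux B-score, printed positive for inhibition, exceeds three library SD while starting fluorescence stays within three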;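 further: channel opened by potassium depolarization with thallium stimulus after 20 min compound exposure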
Target sequence (P51787 whole entry, looked up): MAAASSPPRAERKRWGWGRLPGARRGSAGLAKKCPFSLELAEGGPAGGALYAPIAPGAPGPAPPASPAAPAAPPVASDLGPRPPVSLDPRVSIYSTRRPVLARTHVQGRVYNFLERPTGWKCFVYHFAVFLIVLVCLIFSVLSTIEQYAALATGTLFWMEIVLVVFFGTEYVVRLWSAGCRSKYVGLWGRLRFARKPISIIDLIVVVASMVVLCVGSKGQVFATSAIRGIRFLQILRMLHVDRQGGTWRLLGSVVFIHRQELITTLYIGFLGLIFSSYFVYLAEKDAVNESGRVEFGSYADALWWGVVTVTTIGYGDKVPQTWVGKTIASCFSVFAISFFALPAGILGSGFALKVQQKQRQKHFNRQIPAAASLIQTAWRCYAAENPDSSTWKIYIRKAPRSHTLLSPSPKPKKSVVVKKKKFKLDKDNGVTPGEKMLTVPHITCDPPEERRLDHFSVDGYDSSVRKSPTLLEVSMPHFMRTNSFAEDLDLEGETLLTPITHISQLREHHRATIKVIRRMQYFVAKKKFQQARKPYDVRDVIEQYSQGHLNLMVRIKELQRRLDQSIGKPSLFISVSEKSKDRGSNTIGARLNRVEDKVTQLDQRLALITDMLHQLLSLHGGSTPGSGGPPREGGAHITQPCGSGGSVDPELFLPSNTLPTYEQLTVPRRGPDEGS
KCNK3 block = human KCNK3 channel inhibition, primary screen; CHO-KCNK3 thallium flux, FluxOR fluorescence; hits give low values; B-score at 10 µM; 340,000 compounds, 0.84% hits;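 active means B-score under library mean minus 4 SD, starting fluorescence ratio at most library mean plus 5 SD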;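 further: more negative B-score means stronger inhibition of thallium flux through KCNK3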
KCNQ1 pot = potentiates or activates the human KCNQ1 potassium channel. P51787. CHO-K1 KCNQ1, thallium flux FluxOR fluorescence; hits give high values. B-score at 10 µM. 310,000 compounds, 0.35% hits. AID 2648;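 active means fluorescence ratio B-score, a plate-corrected score, at least three library SD, with initial intensity B-score within 5 SD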
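Schedule – 37 °C overnight plating, 90-min dark dye load, 20-min compound pretreatment · System – stable KCNQ1 CHO-K1 line · Probe or stimulus – thallium- and potassium-containing depolarizing buffer · Measured by – kinetic FluxOR fluorescence, 10 s baseline plus 110 s post-stimulus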
KCNK9 block = human KCNK9 channel inhibition | B-score at 10 µM | Q9NPC2 | 310,000 compounds, 1.2% hits | HEK293 KCNK9, FluxOR thallium flux fluorescence; hits give low values;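 active means ratio B-score over 3 SD below the library mean, with starting fluorescence within 5 SD of its mean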;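 further: negative B-score means less thallium flux so channel inhibition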
hERG protect = shields human hERG channel from block by proarrhythmic agents; Q12809; CHO-hERG, FluxOR thallium flux, dofetilide IC70 present; activation (rescue from dofetilide block), less the hit threshold, % at 10 µM; 310,000 compounds, 0.51% hits;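 active means activation above the mean of controls blocked by dofetilide plus 5 SD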;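 further: thallium influx through hERG after potassium depolarization seen as dye fluorescence rise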
Large screens that a line does not name were inactive. The list is not random: actives were taken first. Their share in the collection is about 3.1%.

COc1ccc(-c2c[n+]3c4n2CCCCC4=C(c2ccccc2)C3)cc1	KCNQ1 block 7
CCn1c(=S)[nH]c2c(c1=O)C(C)(C)Cc1ccccc1-2	KCNQ1 pot 17, hERG protect 45
CCN(CC)c1ccc2cc(NC(=O)CCC(=O)O)c(=O)oc2c1	KCNQ1 block 14
CC(NC(=O)COc1ccccc1)C(=O)N1CCN(c2ccccc2)CC1 (stereo unspecified)	none (no result: KCNQ1 block, KCNQ1 pot, KCNK9 block, hERG protect)
N#C/C(=C(/O)CCl)c1nc2c(s1)CCc1ccccc1-2	KCNQ1 block 6
CC1(N2CCCCC2)CC2(O)C(=[N+]1[O-])CCC/C2=N\O (stereo unspecified)	KCNQ1 pot 8
CC(CCc1ccccc1)NC(=O)COc1cc(F)ccc1[N+](=O)[O-] (stereo unspecified)	KCNQ1 pot 24
COc1ccc(C(NC(=O)CN2C(=O)NC3(CCc4ccccc43)C2=O)c2ccc(OC)cc2)cc1 (stereo unspecified)	none (no result: KCNQ1 block, KCNQ1 pot, KCNK9 block, hERG protect)
Cc1ccc(-c2csc3ncnc(N4CCc5ccccc5C4)c23)cc1	none
Cc1ccc(S(=O)(=O)Nc2nc3ccccc3s2)cc1	none
CCN(CC)c1ccc2cc(C(C)=O)c(=O)oc2c1	none
COc1ccc(C)cc1NC(=O)C(OC(=O)CNC(=O)c1cc(C)cc(C)c1)c1ccccc1 (stereo unspecified)	KCNK9 block -8
Cc1ccc2c(c1)N(C(=O)CCC(=O)N1CCN(c3ccccn3)CC1)CC(C)O2 (stereo unspecified)	none
COc1ccc(S(=O)(=O)Nc2nc3ccccc3s2)cc1OC	hERG protect 4.7
Cc1ccc(S(=O)(=O)NCC(=O)OCC(=O)N2C(C)CCCC2C)cc1 (stereo unspecified)	none (no result: KCNQ1 block, KCNQ1 pot, KCNK9 block, hERG protect)
c1ccc(C(c2ccccc2)N2CCN(C(c3ccccn3)c3nnnn3C3CCCC3)CC2)cc1 (stereo unspecified)	KCNK9 block -15
CCCCc1c(C)nc2ccc(Br)cc2c1SCCC#N	KCNK9 block -7.68 (no result: KCNK3 block)
Cc1cc(NS(=O)(=O)c2ccc(NC(=O)Nc3cccc(C(F)(F)F)c3)cc2)no1	KCNQ1 block 6
Fc1ccc(-c2csc(=S)[nH]2)cc1	KCNQ1 pot 35, hERG protect 48.3
C=CCn1c(COc2ccc(Cl)cc2)nnc1SCc1ccc(C#N)cc1	hERG protect 4.8
CCCCCCCCN1[C@@H](CC(=O)OCC)c2ccc(C(F)(F)F)cc2S1(=O)=O	KCNQ1 block 6
Cc1ccc(/C=c2/sc3n(c2=O)CCCN=3)o1	KCNQ1 block 6
Cc1cccc(Nc2nnc(SCC(=O)NCC3CCCO3)s2)c1C (stereo unspecified)	none (no result: KCNQ1 block, KCNQ1 pot, KCNK9 block, hERG protect)
Cc1cccn2c(=S)[nH]nc12	none (no result: KCNQ1 block, KCNQ1 pot, KCNK9 block, hERG protect)
C/C(=N\OC(=O)c1cccc(C)c1)c1sc(-c2ccccc2)nc1C	none
CCOc1ccc2c3c(c(=O)oc2c1OCC)CCCC3	KCNK9 block -7.3
COc1ccccc1C(=O)NNC(=O)C(=O)NC(C)(C)C	KCNQ1 pot 9, hERG protect 7.4
C=C1C(=O)O[C@H]2C1CC[C@@](C)(O)C13C=CC(C)(C21)C1(C3)C(=O)O[C@@H]2C3C(C)=CCC3[C@](C)(O)C[C@H](OC(C)=O)C21 (stereo partly specified)	hERG protect 5.9
O=C(NC(=S)N1CCCC(C(F)(F)F)C1)c1ccc(F)cc1 (stereo unspecified)	KCNQ1 pot 13, hERG protect 11.4
Cc1ccc(CN(C)C(=O)CN2C(=O)NC3(CCCc4ccccc43)C2=O)c(C)c1 (stereo unspecified)	none (no result: KCNQ1 block, KCNQ1 pot, KCNK9 block, hERG protect)
Cc1ccc(NC(=O)NC(=O)COc2c(F)c(F)cc(F)c2F)c(C)c1	none (no result: KCNQ1 block, KCNQ1 pot, KCNK9 block, hERG protect)
O=C(OCC(=O)N1CCN(c2ccccc2)CC1)c1cnc(Cl)c(Cl)c1	hERG protect 9.4 (no result: KCNK3 block)
COC(=O)c1cc2sccc2n1Cc1ccc(C)cc1	KCNK9 block -7.96
Cc1ccc(-c2nc3c(Cl)cc(Cl)cc3c(=O)n2O)cc1	KCNQ1 pot 105, hERG protect 55
Clc1ccc(OCCn2ccnc2)c2ccccc12	KCNQ1 block 6
S=C(NC1CC1)N1CCN(C(=S)NC2CC2)CC1	none
Cc1[nH]c2ccc(F)cc2c1CCN(Cc1ccncc1)C(=S)Nc1ccc(F)cc1	KCNK9 block -7.1
N#Cc1nc(Cc2ccccc2)oc1N1CCN(c2ccccc2)CC1	KCNK9 block -6.96
CC(C)CC(C(=O)Nc1cccc(O)c1)N1C(=O)c2ccccc2C1=O (stereo unspecified)	none
O=C(O)c1cccc(NC(=O)c2ccccc2)c1	none (no result: KCNQ1 block, KCNQ1 pot, KCNK9 block, hERG protect)
Cc1ccc2oc(C(=O)N3CCN(CCO)CC3)c(C)c2c1	KCNQ1 pot 9, hERG protect 8.5
CC1(C)CC(=O)CC(=NCC(=O)O)C1	hERG protect 4.7
CN1C(=O)[C@@H]2C[C@@]3([C@@]45C[C@H]6C(=O)N(C)[C@@H](Cc7ccccc7)C(=O)N6[C@@H]4Nc4ccccc45)c4ccccc4N[C@H]3N2C(=O)[C@@H]1Cc1ccccc1	none
C=CCN(CC(=O)NC1CC1)S(=O)(=O)c1cccc(C(F)(F)F)c1	none (no result: KCNQ1 block, KCNQ1 pot, KCNK9 block, hERG protect)
NC(=O)CSc1nc2c(c(=O)n1-c1ccccc1)C1(CCCCC1)Cc1ccccc1-2	none
COc1ccccc1N1CCN(C2CCCN(C(=O)c3ccoc3C)C2)CC1 (stereo unspecified)	none
CCOC(=O)C1(Cc2ccccc2)CCCN(C(=O)c2cnn(CC)c2)C1 (stereo unspecified)	none
Cc1ccc(C2=CSC3=NS(=O)(=O)CCN23)cc1	KCNQ1 pot 9
CCC(C(=O)NC1CCCCC1)N(Cc1cccs1)C(=O)c1snc(C(N)=O)c1N (stereo unspecified)	KCNQ1 block 6
CCOc1ccc(CN(CCC#N)C(=S)NC(=O)c2ccccc2)cc1	KCNQ1 pot 11
O=C1[C@@H]2[C@@H](CN3CN(c4ccccc4)N=C(c4ccccc4)[C@@]23c2ccccc2)C(=O)N1c1ccccc1	none (no result: KCNQ1 block, KCNQ1 pot, KCNK9 block, hERG protect)
CCCCN(C(=O)c1nn(C)c(=O)c2ccccc12)c1c(N)n(CC(C)C)c(=O)[nH]c1=O	none (no result: KCNQ1 block, KCNQ1 pot, KCNK9 block, hERG protect)
Cc1cc(N2C(=O)C=CC2=O)c([N+](=O)[O-])cc1C	none
CC(/C=N/NC(=O)c1nnn(-c2nonc2N)c1CN(C)C)=C\c1ccco1	none
COc1ccc(CN(C(=O)CSc2nnc(-c3ccc(F)cc3)o2)c2ccc(F)cc2)cc1	none
O=C(NCc1ccc2c(c1)OCO2)c1cccc(Cl)c1	none
O=c1c2ccccc2nc(-c2ccc(Cl)c(Cl)c2)n1O	KCNQ1 pot 37, hERG protect 21
CCCCOC(=O)c1ccc(NC(=S)NC(=O)c2c(Cl)cnn2CC)cc1	KCNQ1 pot 75
COc1ccccc1N(C(=O)c1snc(C(N)=O)c1N)C(C(=O)NC1CCCC1)c1ccco1 (stereo unspecified)	KCNQ1 block 6
NC(=O)c1ccccc1N/C=C/C(=O)c1ccccc1	none
C[C@@H]1CN([C@H](C)CO)C(=O)c2cc(NS(=O)(=O)c3cn(C)cn3)ccc2O[C@@H]1CN(C)S(C)(=O)=O	none (no result: KCNQ1 block, KCNQ1 pot, KCNK9 block, hERG protect)
C/C(=N\NC(=O)c1nnn(-c2nonc2N)c1CN(C)c1ccccc1)c1ccccn1	KCNK9 block -7.6
COC(=O)c1ccc(C23CC4(C2)[C@H](CN(Cc2ccc(C(F)(F)F)cc2)[C@@H]4c2ccccc2)C3c2ccc(Cl)nc2)cc1 (stereo partly specified)	none (no result: KCNK3 block)
CN(C)C(=O)CN1CCN(C(=O)CCl)CC1	hERG protect 5.1
CCOC(=O)C1=C(CSc2nc3c(cc2C#N)CN(C)CC3)OC(N)=C(C#N)C1c1ccccc1 (stereo unspecified)	none (no result: KCNQ1 block, KCNQ1 pot, KCNK9 block, hERG protect)
CCCn1c(C2CCCN2c2nc(-c3cccc(Br)c3)cs2)nc2cc(Cl)c(Cl)cc21 (stereo unspecified)	none
